Test results: paper PMC3817326 (British Journal of Cancer, 2013)

Legend:
[1] = Metabolic stability in mouse S9 fractions; assay type: in vitro ADME; conditions: 60 min incubation with NADPH and mouse S9 fractions
[2] = tested on: caco-2 monolayers; experiment: Transwell permeability assay across caco-2 monolayers; assay type: in vitro ADME, human; conditions: compounds tested at 10 μM
How it was run: (§1)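 Caco-2 monolayers in transwells were used to measure apical-to-basal absorption (PappA–B) and basal-to-apical secretion (PappB–A). Efflux ratio was calculated as PappB–A/PappA–B. Runs were made with or without ABC transporter inhibitors (FTC for ABCG2, verapamil for ABCB1), with vinblastine as an ABCB1 reference substrate.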

[3] = tested on: A2780^AD cells, overexpressing ABCB1; experiment: Growth inhibition in doxorubicin-resistant A2780AD cells vs parental A2780; assay type: cell-based
[4] = tested on: caspase 3/7 activity in HCT-116 cells; experiment: Caspase 3/7 assay; assay type: cell-based, human; conditions: 24 h
How it was run: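 Treated cells were transferred to opaque plates and incubated 1 h with a luminogenic caspase 3/7 reagent. Luminescence on a microplate counter gave caspase 3/7 activity, normalised to protein content.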

[5] = Transwell permeability assay across caco-2 monolayers; assay type: in vitro ADME, human; conditions: human, Caco-2
How it was run: as §1

[6] = tested on: Ki-67; conditions: after 5 days of treatment; ref Li et al, 2012; cited from earlier work

Q: Which Parent compound remaining [1] does the source give for `CC[C@H](CO)Nc1nc(NCc2ccccc2)c2ncn(C(C)C)c2n1` [roscovitine] here?
A: < 10%

Q: With `CC(C)c1cnn2c(NCc3ccccc3)cc(NCCCCCCN)nc12` [BS-181] as the molecule, how does the “Permeability PappA–B across caco-2 cells” value [2] read?
A: poorly absorbed

Q: What about the “Potency in A2780^AD cells compared with parental A2780” value [3] of the same molecule?
A: equipotent

Q: And the “Caspase 3/7 activity” value [4]?
A: only at the highest concentration tested

Q: For `CC[C@]1(O)C[C@@H]2CN(CCc3c([nH]c4ccccc34)[C@@](C(=O)OC)(c3cc4c(cc3OC)N(C)[C@H]3[C@@](O)(C(=O)OC)[C@H](OC(C)=O)[C@]5(CC)C=CCN6CC[C@]43[C@@H]65)C2)C1` [vinblastine], which efflux ratio at 10 μM [5] is on record?
A: 8

Q: With `CO[C@H]1C[C@@H]2CC[C@@H](C)[C@@](O)(O2)C(=O)C(=O)N2CCCC[C@H]2C(=O)O[C@H]([C@H](C)C[C@@H]2CC[C@@H](OCCO)[C@H](OC)C2)CC(=O)[C@H](C)/C=C(\C)[C@@H](O)[C@@H](OC)C(=O)[C@H](C)C[C@H](C)/C=C/C=C/C=C/1C` [everolimus] as the molecule, how does the “Decrease in Ki-67” value [6] read?
A: 1.6 fold
